Test results: publication PMC3227540 (Science translational medicine, 2011)
Like-named read-outs stand apart in the source and are kept apart here.

Tests used:
TTR [1] = target: T1, TTR (Homo sapiens, UniProt P02766); assay: Acid-mediated TTR amyloidogenesis; type: biochemical; details: kinetic aggregation assay over 5 days, TTR 3.6 μM, ligand 3.0 μM
TTR [2] = target: T1, TTR; assay: Surface plasmon resonance; type: binding; details: SPR
human wild type TTR = human wild type TTR (Homo sapiens, UniProt P02766); assay: Isothermal titration calorimetry; details: two-site binding model; for Kd: ITC
AC16 cells = assay: Inhibition of V122I TTR cytotoxicity towards AC16 cells; type: cell-based, human; details: TTR and ligands 8 μM
serum TTR = serum TTR (Homo sapiens, UniProt P02766); assay: Stabilization of human serum TTR against acid-mediated denaturation; type: biochemical; details: 50 μM compound, acid treatment 72 hours
IMR-32 cells = assay: Inhibition of WT-TTR cytotoxicity towards IMR-32 neuroblastoma cells; type: cell-based, human; details: fig. S8B
COX-1 = COX-1 (Homo sapiens, UniProt P23219); assay: COX-1 enzymatic inhibition; type: biochemical; details: read-out: COX-1 inhibition
Sequence of COX-1 (P23219 24-599): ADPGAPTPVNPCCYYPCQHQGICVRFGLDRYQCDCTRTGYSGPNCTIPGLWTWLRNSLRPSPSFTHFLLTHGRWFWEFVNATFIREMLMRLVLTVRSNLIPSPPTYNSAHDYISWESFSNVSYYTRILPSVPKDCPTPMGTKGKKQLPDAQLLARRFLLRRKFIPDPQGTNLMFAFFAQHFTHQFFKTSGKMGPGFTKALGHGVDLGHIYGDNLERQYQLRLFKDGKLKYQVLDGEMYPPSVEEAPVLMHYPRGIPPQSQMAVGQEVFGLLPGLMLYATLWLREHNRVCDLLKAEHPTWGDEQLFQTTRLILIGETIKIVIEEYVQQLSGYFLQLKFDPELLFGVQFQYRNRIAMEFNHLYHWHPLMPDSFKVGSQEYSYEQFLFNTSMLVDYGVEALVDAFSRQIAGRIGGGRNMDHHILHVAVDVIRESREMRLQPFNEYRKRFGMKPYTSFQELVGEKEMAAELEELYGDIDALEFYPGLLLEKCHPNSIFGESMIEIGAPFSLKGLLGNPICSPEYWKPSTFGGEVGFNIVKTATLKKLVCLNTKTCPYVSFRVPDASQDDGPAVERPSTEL

TTR [3] = target: T1, TTR; assay: Fluorescence polarization; details: competitive displacement of probe 1, apparent binding constant
How it was run: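 Competitive displacement of the fluorescent probe from the TTR thyroxine-binding pocket under physiological conditions. The test compound is titrated from 0.01 to 50 μM, and fluorescence polarization is read at excitation 485 nm and emission 525 nm. The dose-dependent drop in polarization is fitted to give the apparent binding constant, Kapp. Run in triplicate; SD reported.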

Structure (SMILES)	Fibril formation at substoichiometric ligand (in words) (TTR [1])	koff, fold faster than ligand 7 (TTR [2])	Kd (human wild type TTR; read-out: Kd1, first site)	Kd (human wild type TTR; read-out: Kd2, second site)	ITC binding affinity (in words) (human wild type TTR)	Rescue of AC16 cell viability from V122I TTR proteotoxicity (in words) (AC16 cells)	% tetramer at 72 hrs (of tetramer present at 0 hours) (serum TTR)	Performance against WT-TTR toxicity in IMR-32 cells (in words) (IMR-32 cells)	fold lower target residence time than ligand 7 (TTR [2])	inhibition at 10 µM (COX-1)	Kapp (TTR [3])
O=C(c1cc(O)c(O)c([N+](=O)[O-])c1)c1ccccc1F [Ro 41-0960]	dramatically slowed fibril formation	~ 5 x	0.015 µM	2 µM	low nanomolar affinity	completely rescued					
O=[N+]([O-])c1cc(O)c(O)c([N+](=O)[O-])c1 [3,5-dinitrocatechol]						performed poorly	37.6%	performed poorly			
O=C(O)c1cccnc1Nc1cccc(C(F)(F)F)c1 [niflumic acid]						performed poorly	11.5%	performed poorly	~ 20 x	94%	
O=C(O)Cc1ccccc1Nc1c(Cl)cccc1Cl [diclofenac]									~40 x		4.66 µM
